According to ChEMBL document CHEMBL2417392, “Synthesis and broad spectrum antiviral evaluation of bis(POM) prodrugs of novel acyclic nucleosides” (Eur J Med Chem, 2013):

What was measured:
[1] = test system: Human immunodeficiency virus; experiment: Antiviral activity against HIV infected in human CEM cells assessed as inhibition of HIV-induced CEM giant cell formation after 4 days by microscopy; details: Human immunodeficiency virus 1, CCRF-CEM, 96 h
CCRF-CEM = experiment: Cytotoxicity against human CEM cells; type: cell-based
Hepatitis C virus = experiment: Antiviral activity against HCV infected in Huh7 cells assessed as inhibition of viral RNA replication after 5 days by RT-PCR Assay; type: functional, Hepacivirus hominis, Huh-7
Outline: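 Huh 7 Clone B cells carrying subgenomic HCV replicon RNA, seeded 3000 cells/well, compound added at 10 μM in triplicate right after seeding; 5 days at 37 °C, 5% CO2. Total RNA extracted; replicon RNA and rRNA internal control amplified by one-step multiplex real-time RT-PCR. Activity as ΔCt versus no-drug control (ΔCt 3.3 = 1-log reduction); ΔCt converted to fraction of starting material for % inhibition.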

PBMC = experiment: Cytotoxicity against human PBMC cells; type: cell-based
Vero = experiment: Cytotoxicity against african green monkey Vero cells; type: cell-based; details: chlorocebus sabaeus
Human betaherpesvirus 5 = experiment: Antiviral activity against human Cytomegalovirus AD169 infected in HEL cells assessed as inhibition of virus-induced cytopathicity after; type: functional, organism-based; details: Human betaherpesvirus 5, AD169, HEL
HEL = experiment: Cytotoxicity against human HEL cells after 3 days by Coulter counting method; type: cell-based; details: 72 h

In the case of `CCCCCCc1ccc(-c2cn(C/C=C/CP(=O)(OCOC(=O)C(C)(C)C)OCOC(=O)C(C)(C)C)nn2)cc1`, the EC50 [1] is reported as 43.9 µM, the EC90 [1] is reported as > 100 µM and the CC50 (CCRF-CEM) is reported as 16.1 µM. The “inhibition (INH)” value (Hepatitis C virus) was 95%, the CC50 (PBMC) was 5.9 µM and the CC50 (Vero) was 10.4 µM.

For `CC(C)(C)C(=O)OCOP(=O)(C/C=C/Cn1cc(-c2ccc(OC(F)(F)F)cc2)nn1)OCOC(=O)C(C)(C)C`, the EC50 [1] was 55.2 µM, the EC90 [1] was > 100 µM and the CC50 (CCRF-CEM) was 37.6 µM. The “inhibition (INH)” value (Hepatitis C virus) was 60.6%, the CC50 (PBMC) was 19.6 µM and the CC50 (Vero) was 12.7 µM.

For `CC(C)(C)C(=O)OCOP(=O)(C/C=C/Cn1cc(-c2ccc(F)cc2)nn1)OCOC(=O)C(C)(C)C`, the EC50 [1] was > 100 µM, the EC90 [1] was > 100 µM and the CC50 (CCRF-CEM) was 31.6 µM. The “inhibition (INH)” value (Hepatitis C virus) was 84.3%, the CC50 (PBMC) was 61.9 µM and the CC50 (Vero) was 47 µM.

In the case of `COc1cc(OC)cc(-c2cn(C/C=C/CP(=O)(OCOC(=O)C(C)(C)C)OCOC(=O)C(C)(C)C)nn2)c1`, the EC50 [1] is reported as > 100 µM, the EC90 [1] is reported as > 100 µM and the CC50 (CCRF-CEM) is reported as 68.2 µM. For the same compound, the “inhibition (INH)” value (Hepatitis C virus) was 20.8%, the CC50 (PBMC) was > 100 µM and the CC50 (Vero) was 86.8 µM.

`CC(C)(C)C(=O)OCOP(=O)(C/C=C/Cn1cc(CO)nn1)OCOC(=O)C(C)(C)C` was tested, and the EC50 (Human betaherpesvirus 5) was 9.9 µM, the EC50 [1] was > 100 µM and the EC90 [1] was > 100 µM. The CC50 (CCRF-CEM) was 57.4 µM, the CC50 (HEL) was 100 µM and the “inhibition (INH)” value (Hepatitis C virus) was 78.1%. The CC50 (PBMC) was 73.2 µM and the CC50 (Vero) was 87.1 µM.

With `CC(C)(C)C(=O)OCOP(=O)(C/C=C/Cn1cc(-c2cccs2)nn1)OCOC(=O)C(C)(C)C` the EC50 [1] was 62.3 µM, the EC90 [1] was > 100 µM and the CC50 (CCRF-CEM) was 31.6 µM. For the same compound, the “inhibition (INH)” value (Hepatitis C virus) was 0.2%, the CC50 (PBMC) was 32.9 µM and the CC50 (Vero) was 17.1 µM.

For `CCCCCCCCc1cn(C/C=C/CP(=O)(OCOC(=O)C(C)(C)C)OCOC(=O)C(C)(C)C)nn1`, the EC50 [1] was > 100 µM, the EC90 [1] was > 100 µM and the CC50 (CCRF-CEM) was 16.8 µM. The “inhibition (INH)” value (Hepatitis C virus) was 88.7%, the CC50 (PBMC) was 19.8 µM and the CC50 (Vero) was 10.3 µM.

`CC(C)(C)C(=O)OCOP(=O)(C/C=C/Cn1cc(C(N)=O)nn1)OCOC(=O)C(C)(C)C` was tested, and the EC50 [1] was 70.5 µM, the EC90 [1] was > 100 µM and the CC50 (CCRF-CEM) was 52.9 µM. The “inhibition (INH)” value (Hepatitis C virus) was 86.5%, the CC50 (PBMC) was 62.4 µM and the CC50 (Vero) was 80.6 µM.

With `CC(C)(C)C(=O)OCOP(=O)(C/C=C/Cn1ccc(N)nc1=O)OCOC(=O)C(C)(C)C` the EC50 [1] was 70.4 µM, the EC90 [1] was > 100 µM and the CC50 (CCRF-CEM) was > 100 µM. The “inhibition (INH)” value (Hepatitis C virus) was 80.4%, the CC50 (PBMC) was > 100 µM and the CC50 (Vero) was > 100 µM.

For `CC(C)(C)C(=O)OCOP(=O)(C/C=C/Cn1cc(F)c(N)nc1=O)OCOC(=O)C(C)(C)C`, the “inhibition (INH)” value (Hepatitis C virus) was 73.6%.

For `COC(=O)c1nccn(C/C=C/CP(=O)(OCOC(=O)C(C)(C)C)OCOC(=O)C(C)(C)C)c1=O`, the EC50 [1] was > 100 µM, the EC90 [1] was > 100 µM and the CC50 (CCRF-CEM) was > 100 µM. The “inhibition (INH)” value (Hepatitis C virus) was 76.9%, the CC50 (PBMC) was > 100 µM and the CC50 (Vero) was > 100 µM.

`CC(C)(C)C(=O)OCOP(=O)(C/C=C/Cn1ccnc(C(N)=O)c1=O)OCOC(=O)C(C)(C)C` was tested, and the EC50 [1] was > 100 µM, the EC90 [1] was > 100 µM and the CC50 (CCRF-CEM) was > 100 µM. For the same compound, the “inhibition (INH)” value (Hepatitis C virus) was 60%, the CC50 (PBMC) was > 100 µM and the CC50 (Vero) was > 100 µM.

With `CC(C)(C)C(=O)OCOP(=O)(C/C=C/Cn1cnc(C(N)=O)n1)OCOC(=O)C(C)(C)C` the EC50 [1] was > 100 µM, the EC90 [1] was > 100 µM and the CC50 (CCRF-CEM) was 41.8 µM. The “inhibition (INH)” value (Hepatitis C virus) was 73.9%, the CC50 (PBMC) was 58.3 µM and the CC50 (Vero) was 86.8 µM.

In the case of `CC(C)(C)C(=O)OCOP(=O)(C/C=C/Cn1ccnn1)OCOC(=O)C(C)(C)C`, the EC50 [1] is reported as > 100 µM, the EC90 [1] is reported as > 100 µM and the CC50 (CCRF-CEM) is reported as 81.8 µM. For the same compound, the “inhibition (INH)” value (Hepatitis C virus) was 85.9%, the CC50 (PBMC) was 93.1 µM and the CC50 (Vero) was 87.9 µM.

`CC(C)(C)C(=O)OCOP(=O)(C/C=C/Cn1cc(C(=O)O)nn1)OCOC(=O)C(C)(C)C` was tested, and the EC50 [1] was > 100 µM, the EC90 [1] was > 100 µM and the CC50 (CCRF-CEM) was > 100 µM. For the same compound, the “inhibition (INH)” value (Hepatitis C virus) was 53.8%, the CC50 (PBMC) was > 100 µM and the CC50 (Vero) was > 100 µM.

With `CC(C)(C)C(=O)OCOP(=O)(C/C=C/Cn1cc(-c2ccccc2)nn1)OCOC(=O)C(C)(C)C` the EC50 [1] was 35.8 µM, the EC90 [1] was > 100 µM and the CC50 (CCRF-CEM) was 31.6 µM. The “inhibition (INH)” value (Hepatitis C virus) was 83.1%, the CC50 (PBMC) was 16 µM and the CC50 (Vero) was 15.6 µM.

In the case of `CCCc1ccc(-c2cn(C/C=C/CP(=O)(OCOC(=O)C(C)(C)C)OCOC(=O)C(C)(C)C)nn2)cc1`, the EC50 [1] is reported as 31.6 µM, the EC90 [1] is reported as > 100 µM and the CC50 (CCRF-CEM) is reported as 55.3 µM. The “inhibition (INH)” value (Hepatitis C virus) was 95.6%, the CC50 (PBMC) was 35.9 µM and the CC50 (Vero) was 41 µM.

With `Nc1ccn(C[C@@H](CO)OCP(=O)(O)O)c(=O)n1` [CIDOFOVIR] the CC50 (HEL) was > 350 µM.

For `Nc1nc(O)c2ncn(COC(CO)CO)c2n1` [GANCICLOVIR], the CC50 (HEL) was > 350 µM.
